According to ChEMBL document CHEMBL1133996, “The synthesis of pseudomycin C' via a novel acid promoted side-chain deacylation of pseudomycin A” (2001):
In brackets after ≈: the same amount, converted by molar mass.

Key:
Assay type in all cases: functional
[1] = tested on: Aspergillus fumigatus; assay: Minimum inhibitory concentration tested in vitro against Aspergillus fumigatus
Summary of the method: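 A. fumigatus broth microdilution: spores teased from mycelia grown on potato dextrose agar into 0.1% Tween 80/saline, adjusted to 1 × 10^5 spores/mL in Sabouraud broth. Compounds from DMSO, starting at 20 µg/mL, serial 2-fold dilutions.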

[2] = tested on: Mus musculus; assay: Effective dose against Candida albicans tested in infected mice on intraperitoneal administration; settings: ip
Summary of the method: (§1)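 C. albicans systemic infection in mice: 2 × 10^6 blastoconidia iv (0.1 mL, lateral tail vein). Dosed ip (0.2 mL) at 0, 4, 24 and 48 h post-infection at 20, 10 and 5.0 mg/kg, six mice per level, in 4.0% hydroxypropyl β cyclodextrin/sodium acetate pH 7.0/1.75% dextrose; vehicle-dosed infected controls (10). Morbidity/mortality followed 7 days; ED50 by Reed–Muench.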

[3] = tested on: Candida albicans; assay: Minimum inhibitory concentration tested in vitro against Candida albicans
Summary of the method: (§2)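 Robotic broth microdilution: DMSO stocks diluted in broth to a starting 20 µg/mL, serial 2-fold dilutions. Yeasts grown on Sabouraud dextrose agar, 35°C, 24 h, suspended in saline and adjusted to 1 × 10^5 conidia/mL in Sabouraud dextrose broth (hemacytometer count).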

[4] = tested on: Cryptococcus neoformans; assay: Minimum inhibitory concentration tested in vitro against Cryptococcus neoformans; summary of the method: as §2
[5] = tested on: Candida parapsilosis; assay: Minimum inhibitory concentration tested in vitro against Candida parapsilosis; summary of the method: as §2
[6] = tested on: Histoplasma capsulatum; assay: Minimum inhibitory concentration tested in vitro against Histoplasma capsulatum
Summary of the method: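 Robotic broth microdilution. Compounds dissolved in 100% DMSO, diluted in broth to start at 20 µg/mL in the first wells after inoculum, then serial 2-fold dilutions. Conidia suspended in saline and adjusted to 1 × 10^5 conidia/mL in Sabouraud dextrose broth. Incubated 48 h at 35 °C in ambient air. MIC = lowest concentration inhibiting 90–100% of visible growth vs untreated controls.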

[7] = tested on: Mus musculus; assay: Effective dose administered intraperitoneally against Candida albicans infected mice; settings: ip; summary of the method: as §1
[8] = Aspergillus fumigatus, read-out: MIC
[9] = Candida albicans, read-out: MIC
[10] = Cryptococcus neoformans, read-out: MIC
[11] = Lodderomyces parapsilosis, read-out: MIC
[12] = Histoplasma capsulatum, read-out: MIC

Row | Compound | MIC [1, 8] [µg/mL] | MIC [3, 9] [µg/mL] | MIC [4, 10] [µg/mL] | MIC [5, 11] [µg/mL] | MIC [6, 12] [µg/mL] | other results
1 | C/C=C1/NC(=O)[C@H]([C@H](C)O)NC(=O)[C@H](CCN)NC(=O)[C@H](CCCCN)NC(=O)[C@H](CC(=O)O)NC(=O)[C@@H](CCN)NC(=O)[C@@H](NC(=O)CC(O)C(O)CCCCCCCCCC)COC(=O)[C@H]([C@H](O)CCl)NC(=O)[C@H]([C@H](O)C(=O)O)NC1=O (stereo not given in full) | 10 (≈ 8.17 µM) | 0.625 (≈ 0.511 µM) | 0.078 (≈ 0.0637 µM) |  |  | ED50 [2]: 7.1 mg/kg
2 | C/C=C1/NC(=O)[C@H]([C@H](C)O)NC(=O)[C@H](CCN)NC(=O)[C@H](CCCCN)NC(=O)[C@H](CC(=O)O)NC(=O)[C@@H](CCN)NC(=O)[C@@H](NC(=O)CCCCCCCCCCCCCCC)COC(=O)[C@H]([C@H](O)CCl)NC(=O)[C@H]([C@H](O)C(=O)O)NC1=O |  | 10 (≈ 8.2 µM) | 1.25 (≈ 1.02 µM) | 10 (≈ 8.2 µM) | 10 (≈ 8.2 µM) | 
3 | C/C=C1/NC(=O)[C@H]([C@H](C)O)NC(=O)[C@H](CCN)NC(=O)[C@H](CCCCN)NC(=O)[C@H](CC(=O)O)NC(=O)[C@@H](CCN)NC(=O)[C@@H](NC(=O)C[C@@H](O)CCCCCCCCCCCCC)COC(=O)[C@H]([C@H](O)CCl)NC(=O)[C@H]([C@H](O)C(=O)O)NC1=O | 20 (≈ 16.2 µM) | 5 (≈ 4.05 µM) | 5 (≈ 4.05 µM) | 5 (≈ 4.05 µM) | 5 (≈ 4.05 µM) | 
4 | C/C=C1/NC(=O)[C@H]([C@H](C)O)NC(=O)[C@H](CCN)NC(=O)[C@H](CCCCN)NC(=O)[C@H](CC(=O)O)NC(=O)[C@@H](CCN)NC(=O)[C@@H](NC(=O)CC(O)CCCCCCCCC)COC(=O)[C@H]([C@H](O)CCl)NC(=O)[C@H]([C@H](O)C(=O)O)NC1=O (stereo not given in full) | > 20 | 10 (≈ 8.48 µM) | 1.25 (≈ 1.06 µM) |  |  | 
5 | C/C=C1/NC(=O)[C@H]([C@H](C)O)NC(=O)[C@H](CCN)NC(=O)[C@H](CCCCN)NC(=O)[C@H](CC(=O)O)NC(=O)[C@@H](CCN)NC(=O)[C@@H](NC(=O)CC(O)C(O)CCCCCCCCCCCC)COC(=O)[C@H]([C@H](O)CCl)NC(=O)[C@H]([C@H](O)C(=O)O)NC1=O (stereo not given in full) | 1.25 (≈ 0.999 µM) | 0.078 (≈ 0.0623 µM) | 0.02 (≈ 0.016 µM) |  |  | ED50 [7]: > 5 mg/kg
6 | C/C=C1/NC(=O)[C@H]([C@H](C)O)NC(=O)[C@H](CCN)NC(=O)[C@H](CCCCN)NC(=O)[C@H](CC(=O)O)NC(=O)[C@@H](CCN)NC(=O)[C@@H](NC(=O)CC(O)C(O)CCCCCCCCCCC)COC(=O)[C@H]([C@H](O)CCl)NC(=O)[C@H]([C@H](O)C(=O)O)NC1=O (stereo not given in full) | > 20 | 2.5 (≈ 2.02 µM) | 1.25 (≈ 1.01 µM) |  |  | 
7 | C/C=C1/NC(=O)[C@H]([C@H](C)O)NC(=O)[C@H](CCN)NC(=O)[C@H](CCCCN)NC(=O)[C@H](CC(=O)O)NC(=O)[C@@H](CCN)NC(=O)[C@@H](NC(=O)CC(O)CCCCCCCCCCC)COC(=O)[C@H]([C@H](O)CCl)NC(=O)[C@H]([C@H](O)C(=O)O)NC1=O (stereo not given in full) | 10 (≈ 8.28 µM) | 0.156 (≈ 0.129 µM) | 0.02 (≈ 0.0166 µM) |  |  | ED50 [7]: 3.5 mg/kg
8 | C/C=C1/NC(=O)[C@H]([C@H](C)O)NC(=O)[C@H](CCN)NC(=O)[C@H](CCCCN)NC(=O)[C@H](CC(=O)O)NC(=O)[C@@H](CCN)NC(=O)[C@@H](NC(=O)C[C@H](O)CCCCCCCCCCCCC)COC(=O)[C@H]([C@H](O)CCl)NC(=O)[C@H]([C@H](O)C(=O)O)NC1=O (stereo in doubt; form 1) |  | 0.039 (≈ 0.0316 µM) | < 0.01 | 0.039 (≈ 0.0316 µM) | 0.156 (≈ 0.126 µM) | MIC [1]: 0.312 µg/mL (≈ 0.252 µM)
9 | C/C=C1/NC(=O)[C@H]([C@H](C)O)NC(=O)[C@H](CCN)NC(=O)[C@H](CCCCN)NC(=O)[C@H](CC(=O)O)NC(=O)[C@@H](CCN)NC(=O)[C@@H](NC(=O)CC(O)CCCCCCCCCCCCC)COC(=O)[C@H]([C@H](O)CCl)NC(=O)[C@H]([C@H](O)C(=O)O)NC1=O (stereo in doubt; form 1) | 1.25 (≈ 1.01 µM) | 0.156 (≈ 0.126 µM) | < 0.01 | 0.156 (≈ 0.126 µM) | 0.312 (≈ 0.252 µM) | 
10 | C/C=C1/NC(=O)[C@H]([C@H](C)O)NC(=O)[C@H](CCN)NC(=O)[C@H](CCCCN)NC(=O)[C@H](CC(=O)O)NC(=O)[C@@H](CCN)NC(=O)[C@@H](NC(=O)C[C@H](O)CCCCCCCCCCCCC)COC(=O)[C@H]([C@H](O)CCl)NC(=O)[C@H]([C@H](O)C(=O)O)NC1=O (stereo in doubt; form 2) |  |  |  |  |  | MIC [5]: 0.02 µg/mL (≈ 0.0162 µM); MIC [1]: 0.625 µg/mL (≈ 0.506 µM); MIC [6]: 0.156 µg/mL (≈ 0.126 µM); MIC [3]: 0.039 µg/mL (≈ 0.0316 µM)
11 | C/C=C1/NC(=O)[C@H]([C@H](C)O)NC(=O)[C@H](CCN)NC(=O)[C@H](CCCCN)NC(=O)[C@H](CC(=O)O)NC(=O)[C@@H](CCN)NC(=O)[C@@H](NC(=O)CC(O)CCCCCCCCCCCCC)COC(=O)[C@H]([C@H](O)CCl)NC(=O)[C@H]([C@H](O)C(=O)O)NC1=O (stereo in doubt; form 2) |  |  |  |  |  | ED50 [7]: 2.5 mg/kg; MIC [1]: 0.625 µg/mL (≈ 0.506 µM); MIC [3]: 0.156 µg/mL (≈ 0.126 µM); MIC [4]: 0.005 µg/mL (≈ 0.00405 µM)
